Measurements: PMC5084670 (Cancer Science, 2016)

Assay: Phase I dose-escalation study: safety, adverse events
Format: in vivo, human
Procedure, shortened: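 Oral test compound was given once daily in 28-day cycles after a 7-day single-dose run-in, in Japanese and Hong Kong/Taiwan groups escalated separately. Toxicity was graded by CTCAE v3.0 using laboratory tests, physical examination, vital signs, weight and periodic ECG. DLTs were grade 3–4 events over the run-in plus cycle 1. MTD was set by an adaptive Bayesian logistic regression model with overdose control.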

[1] = group 2, 400 mg q.d. (n = 12), All grades
[2] = group 2, 400 mg q.d. (n = 12), Grade 3
[3] = group 2, 400 mg q.d. (n = 12), Grade 4
[4] = group 2, 600 mg q.d. (n = 8), All grades
[5] = group 2, 600 mg q.d. (n = 8), Grade 3
[6] = group 2, 600 mg q.d. (n = 8), Grade 4
[7] = group 2, 800 mg q.d. (n = 4), All grades
[8] = group 2, 800 mg q.d. (n = 4), Grade 3
[9] = group 2, 800 mg q.d. (n = 4), Grade 4
[10] = group 2, All patients (n = 24), All grades
[11] = group 2, All patients (n = 24), Grade 3
[12] = group 2, All patients (n = 24), Grade 4

SMILES: Cc1c(C(=O)Nc2ccc(N3C[C@@H](C)O[C@@H](C)C3)nc2)cccc1-c1ccc(OC(F)(F)F)cc1 [Sonidegib]
- Dysgeusia (drug-related adverse event) [1]: 2 (17) n (%)
- Fatigue (drug-related adverse event) [1]: 4 (33) n (%)
- Hepatic function abnormal (drug-related adverse event) [1]: 2 (17) n (%)
- Muscular weakness (drug-related adverse event) [1]: 0 (0) n (%)
- Myalgia (drug-related adverse event) [1]: 2 (17) n (%)
- Nausea (drug-related adverse event) [1]: 0 (0) n (%)
- Pyrexia (drug-related adverse event) [1]: 0 (0) n (%)
- Vomiting (drug-related adverse event) [1]: 0 (0) n (%)
- Blood creatine kinase increased (drug-related adverse event) [2]: 1 (8) n (%)
- Decreased appetite (drug-related adverse event) [2]: 0 (0) n (%)
- Diarrhea (drug-related adverse event) [2]: 0 (0) n (%)
- Dizziness (drug-related adverse event) [2]: 0 (0) n (%)
- Dysgeusia (drug-related adverse event) [2]: 0 (0) n (%)
- Fatigue (drug-related adverse event) [2]: 0 (0) n (%)
- Hepatic function abnormal (drug-related adverse event) [2]: 0 (0) n (%)
- Muscular weakness (drug-related adverse event) [2]: 0 (0) n (%)
- Myalgia (drug-related adverse event) [2]: 0 (0) n (%)
- Nausea (drug-related adverse event) [2]: 0 (0) n (%)
- Pyrexia (drug-related adverse event) [2]: 0 (0) n (%)
- Vomiting (drug-related adverse event) [2]: 0 (0) n (%)
- Blood creatine kinase increased (drug-related adverse event) [3]: 1 (8) n (%)
- Decreased appetite (drug-related adverse event) [3]: 0 (0) n (%)
- Diarrhea (drug-related adverse event) [3]: 0 (0) n (%)
- Dizziness (drug-related adverse event) [3]: 0 (0) n (%)
- Dysgeusia (drug-related adverse event) [3]: 0 (0) n (%)
- Fatigue (drug-related adverse event) [3]: 0 (0) n (%)
- Hepatic function abnormal (drug-related adverse event) [3]: 0 (0) n (%)
- Muscular weakness (drug-related adverse event) [3]: 0 (0) n (%)
- Myalgia (drug-related adverse event) [3]: 0 (0) n (%)
- Nausea (drug-related adverse event) [3]: 0 (0) n (%)
- Pyrexia (drug-related adverse event) [3]: 0 (0) n (%)
- Vomiting (drug-related adverse event) [3]: 0 (0) n (%)
- Blood creatine kinase increased (drug-related adverse event) [4]: 3 (38) n (%)
- Decreased appetite (drug-related adverse event) [4]: 3 (38) n (%)
- Diarrhea (drug-related adverse event) [4]: 1 (13) n (%)
- Dizziness (drug-related adverse event) [4]: 1 (13) n (%)
- Dysgeusia (drug-related adverse event) [4]: 3 (38) n (%)
- Fatigue (drug-related adverse event) [4]: 1 (13) n (%)
- Hepatic function abnormal (drug-related adverse event) [4]: 2 (25) n (%)
- Muscular weakness (drug-related adverse event) [4]: 1 (13) n (%)
- Myalgia (drug-related adverse event) [4]: 3 (38) n (%)
- Nausea (drug-related adverse event) [4]: 3 (38) n (%)
- Pyrexia (drug-related adverse event) [4]: 1 (13) n (%)
- Vomiting (drug-related adverse event) [4]: 2 (25) n (%)
- Blood creatine kinase increased (drug-related adverse event) [5]: 0 (0) n (%)
- Decreased appetite (drug-related adverse event) [5]: 0 (0) n (%)
- Diarrhea (drug-related adverse event) [5]: 0 (0) n (%)
- Dizziness (drug-related adverse event) [5]: 0 (0) n (%)
- Dysgeusia (drug-related adverse event) [5]: 0 (0) n (%)
- Fatigue (drug-related adverse event) [5]: 0 (0) n (%)
- Hepatic function abnormal (drug-related adverse event) [5]: 1 (13) n (%)
- Muscular weakness (drug-related adverse event) [5]: 0 (0) n (%)
- Myalgia (drug-related adverse event) [5]: 1 (13) n (%)
- Nausea (drug-related adverse event) [5]: 0 (0) n (%)
- Pyrexia (drug-related adverse event) [5]: 0 (0) n (%)
- Vomiting (drug-related adverse event) [5]: 0 (0) n (%)
- Blood creatine kinase increased (drug-related adverse event) [6]: 1 (13) n (%)
- Decreased appetite (drug-related adverse event) [6]: 0 (0) n (%)
- Diarrhea (drug-related adverse event) [6]: 0 (0) n (%)
- Dizziness (drug-related adverse event) [6]: 0 (0) n (%)
- Dysgeusia (drug-related adverse event) [6]: 0 (0) n (%)
- Fatigue (drug-related adverse event) [6]: 0 (0) n (%)
- Hepatic function abnormal (drug-related adverse event) [6]: 0 (0) n (%)
- Muscular weakness (drug-related adverse event) [6]: 0 (0) n (%)
- Myalgia (drug-related adverse event) [6]: 0 (0) n (%)
- Nausea (drug-related adverse event) [6]: 0 (0) n (%)
- Pyrexia (drug-related adverse event) [6]: 0 (0) n (%)
- Vomiting (drug-related adverse event) [6]: 0 (0) n (%)
- DLT in cycle 1 (creatine kinase elevation) (group 2, 800 mg): single DLT
- Blood creatine kinase increased (drug-related adverse event) [7]: 3 (75) n (%)
- Decreased appetite (drug-related adverse event) [7]: 2 (50) n (%)
- Diarrhea (drug-related adverse event) [7]: 1 (25) n (%)
- Dizziness (drug-related adverse event) [7]: 1 (25) n (%)
- Dysgeusia (drug-related adverse event) [7]: 1 (25) n (%)
- Fatigue (drug-related adverse event) [7]: 3 (75) n (%)
- Hepatic function abnormal (drug-related adverse event) [7]: 3 (75) n (%)
- Muscular weakness (drug-related adverse event) [7]: 3 (75) n (%)
- Myalgia (drug-related adverse event) [7]: 3 (75) n (%)
- Nausea (drug-related adverse event) [7]: 2 (50) n (%)
- Pyrexia (drug-related adverse event) [7]: 1 (25) n (%)
- Vomiting (drug-related adverse event) [7]: 1 (25) n (%)
- Blood creatine kinase increased (drug-related adverse event) [8]: 0 (0) n (%)
- Decreased appetite (drug-related adverse event) [8]: 1 (25) n (%)
- Diarrhea (drug-related adverse event) [8]: 0 (0) n (%)
- Dizziness (drug-related adverse event) [8]: 0 (0) n (%)
- Dysgeusia (drug-related adverse event) [8]: 0 (0) n (%)
- Fatigue (drug-related adverse event) [8]: 2 (50) n (%)
- Hepatic function abnormal (drug-related adverse event) [8]: 2 (50) n (%)
- Muscular weakness (drug-related adverse event) [8]: 2 (50) n (%)
- Myalgia (drug-related adverse event) [8]: 1 (25) n (%)
- Nausea (drug-related adverse event) [8]: 0 (0) n (%)
- Pyrexia (drug-related adverse event) [8]: 0 (0) n (%)
- Vomiting (drug-related adverse event) [8]: 0 (0) n (%)
- Blood creatine kinase increased (drug-related adverse event) [9]: 2 (50) n (%)
- Decreased appetite (drug-related adverse event) [9]: 0 (0) n (%)
- Diarrhea (drug-related adverse event) [9]: 0 (0) n (%)
- Dizziness (drug-related adverse event) [9]: 0 (0) n (%)
- Dysgeusia (drug-related adverse event) [9]: 0 (0) n (%)
- Fatigue (drug-related adverse event) [9]: 0 (0) n (%)
- Hepatic function abnormal (drug-related adverse event) [9]: 0 (0) n (%)
- Muscular weakness (drug-related adverse event) [9]: 0 (0) n (%)
- Myalgia (drug-related adverse event) [9]: 0 (0) n (%)
- Nausea (drug-related adverse event) [9]: 0 (0) n (%)
- Pyrexia (drug-related adverse event) [9]: 0 (0) n (%)
- Vomiting (drug-related adverse event) [9]: 0 (0) n (%)
- Blood creatine kinase increased (drug-related adverse event) [10]: 12 (50) n (%)
- Decreased appetite (drug-related adverse event) [10]: 5 (21) n (%)
- Diarrhea (drug-related adverse event) [10]: 2 (8) n (%)
- Dizziness (drug-related adverse event) [10]: 2 (8) n (%)
- Dysgeusia (drug-related adverse event) [10]: 6 (25) n (%)
- Fatigue (drug-related adverse event) [10]: 8 (33) n (%)
- Hepatic function abnormal (drug-related adverse event) [10]: 7 (29) n (%)
- Muscular weakness (drug-related adverse event) [10]: 4 (17) n (%)
- Myalgia (drug-related adverse event) [10]: 8 (33) n (%)
- Nausea (drug-related adverse event) [10]: 5 (21) n (%)
- Pyrexia (drug-related adverse event) [10]: 2 (8) n (%)
- Vomiting (drug-related adverse event) [10]: 3 (13) n (%)
- Blood creatine kinase increased (drug-related adverse event) [11]: 1 (4) n (%)
- Decreased appetite (drug-related adverse event) [11]: 1 (4) n (%)
- Diarrhea (drug-related adverse event) [11]: 0 (0) n (%)
- Dizziness (drug-related adverse event) [11]: 0 (0) n (%)
- Dysgeusia (drug-related adverse event) [11]: 0 (0) n (%)
- Fatigue (drug-related adverse event) [11]: 2 (8) n (%)
- Hepatic function abnormal (drug-related adverse event) [11]: 3 (13) n (%)
- Muscular weakness (drug-related adverse event) [11]: 2 (8) n (%)
- Myalgia (drug-related adverse event) [11]: 2 (8) n (%)
- Nausea (drug-related adverse event) [11]: 0 (0) n (%)
- Pyrexia (drug-related adverse event) [11]: 0 (0) n (%)
- Vomiting (drug-related adverse event) [11]: 0 (0) n (%)
- Blood creatine kinase increased (drug-related adverse event) [12]: 4 (17) n (%)
- Decreased appetite (drug-related adverse event) [12]: 0 (0) n (%)
- Diarrhea (drug-related adverse event) [12]: 0 (0) n (%)
- Dizziness (drug-related adverse event) [12]: 0 (0) n (%)
- Dysgeusia (drug-related adverse event) [12]: 0 (0) n (%)
- Fatigue (drug-related adverse event) [12]: 0 (0) n (%)
- Hepatic function abnormal (drug-related adverse event) [12]: 0 (0) n (%)
- Muscular weakness (drug-related adverse event) [12]: 0 (0) n (%)
- Myalgia (drug-related adverse event) [12]: 0 (0) n (%)
- Nausea (drug-related adverse event) [12]: 0 (0) n (%)
- Pyrexia (drug-related adverse event) [12]: 0 (0) n (%)
- Vomiting (drug-related adverse event) [12]: 0 (0) n (%)
- Maximum tolerated dose (MTD) (group 2, Bayesian logistic regression model, all grade 3 or 4 blood CK elevation incidents): 600 mg q.d.
- Drug-related AE: abnormal hepatic function (group 2, all doses): 29%
- Drug-related AE: fatigue (group 2, all doses): 33%
- Drug-related AE: increase in CK levels (group 2, all doses): 50%
- Drug-related AE: myalgia (group 2, all doses): 33%
- Patients with at least one AE suspected to be related to sonidegib (group 2, n = 18): 75%
- Patients with SAEs that led to drug discontinuation (in each group): four
- Time to recovery of CK after interruption of drug (most cases): 1 month
- Renal impairment or renal failure (patients with grade 3 or 4 CK elevation and high blood myoglobin): no patients experienced renal impairment or renal failure
- CK re-elevation after restart with a 200 mg dose (three patients at 400 mg interrupted for grade 3 CK elevation): not observed
